This is an account of results in ChEMBL document CHEMBL1150378, “Synthesis and in vitro antiprotozoal activities of water-soluble, inexpensive 3,7-bis(dialkylamino)phenoxazin-5-ium derivatives” (J Med Chem, 2008).

The test system of one assay is Plasmodium falciparum. As to the kind of experiment: Antiplasmodial activity against chloroquine and pyrimethamine-resistant Plasmodium falciparum K1. It is filed as functional, organism-based. In outline: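 Compounds were prepared as 10 mg/mL DMSO stocks, diluted in serum-free medium, then brought to test concentrations in complete medium without hypoxanthine. DMSO was at most 1% in the top-concentration wells. IC50 values come from two replicate experiments, with chloroquine as the reference standard. Rat L6 myoblast IC50 served for the selectivity index.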

Assay [1] can be described thus: Selectivity index, Ratio of IC50 for rat L6 cells to IC50 for Plasmodium falciparum K1. It is filed as functional. In outline: (§1)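 Selectivity index is the L6 myoblast cytotoxicity IC50 divided by the IC50 against the respective parasite. Both IC50 values come from two replicate experiments, with compounds diluted from 10 mg/mL DMSO stocks and final DMSO at most 1%.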

The next assay relates to Trypanosoma cruzi. The experiment in a line: Antitrypanosomal activity against Trypanosoma cruzi Tulahuen C2C4. It is filed as functional, organism-based. In a few lines: (§2)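 Test compounds were made up as 10 mg/mL stocks in 100% DMSO, warmed or sonicated to dissolve, then diluted in serum-free medium and brought to working concentration in complete medium without hypoxanthine. DMSO was at most 1% in the top-concentration wells. IC50 was determined by previously described methods, with values from two replicate experiments. Reference drugs were chloroquine, melarsoprol, benznidazole, miltefosine and podophyllotoxin (L6).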

Assay [2] can be described thus: Selectivity index, Ratio of IC50 for rat L6 cells to IC50 for Trypanosoma cruzi Tulahuen C2C4. It is filed as functional. In outline:
as §1

The subject of assay [3] is Trypanosoma brucei rhodesiense. As to the kind of experiment: Antitrypanosomal activity against Trypanosoma brucei rhodesiense STIB900. It is filed as functional, organism-based. In outline:
as §2

Assay [4] in a line: Selectivity index, Ratio of IC50 for rat L6 cells to IC50 for Trypanosoma brucei rhodesiense STIB900. It is filed as functional. In a few lines:
as §1

Another assay has as its system Leishmania donovani. The experiment in a line: Antileishmanial activity against Leishmania donovani MHOM-ET-67/L82 axenic amastigotes. It is filed as functional, organism-based. In a few lines:
as §2

Assay [5] in a line: Selectivity index, Ratio of IC50 for rat L6 cells to IC50 for Leishmania donovani MHOM-ET-67/L82 axenic amastigotes. It is filed as functional. In a few lines:
as §1

For another assay, the system named is L6. As to the kind of experiment: Cytotoxicity against rat L6 cells. It is filed as cell-based. In outline:
as §2

For `CCN(CC)c1ccc2nc3ccc(N(CC)CC)cc3[o+]c2c1.[Cl-]`, the 50% inhibitory concentration (IC50) in the assay with Plasmodium falciparum worked out at 3 nM; in the assay on Trypanosoma cruzi, 36 nM; in assay [3], 228 nM; with Leishmania donovani, 214 nM; with L6, 6700 nM. Also, the “Ratio IC50” value was found to be 2410 in assay [1], 185.4 in assay [2], 29.4 in assay [4] and 31.3 in assay [5].
`CCN(CC)c1ccc2nc3ccc(N4CCOCC4)cc3[o+]c2c1.[Cl-]`: the half-inhibitory concentration (IC50) came to 29 nM in the assay with Plasmodium falciparum; 2940 nM in the assay on Trypanosoma cruzi; 4070 nM in assay [3]; 16300 nM with Leishmania donovani; 40100 nM in the assay on L6. Further, the “Ratio IC50” value is given as 1363.6 in assay [1], 13.6 in [2], 9.9 in [4] and 2.5 in assay [5].
Take `CCCN(CCC)c1ccc2nc3ccc(N4CCOCC4)cc3[o+]c2c1.[Cl-]`: the half-maximal inhibitory concentration (IC50) in the assay with Plasmodium falciparum is 5 nM; in the assay with Trypanosoma cruzi it was 406 nM; in [3], 871 nM; in the assay on Leishmania donovani, 754 nM; in the assay with L6, 19300 nM. Also, the “Ratio IC50” value in [1] was 3883; in assay [2] it was 47.6; in assay [4], 22.2; in assay [5], 25.6.
For the compound `CN(C)c1ccc2nc3ccc(N4CCSCC4)cc3[o+]c2c1.[Cl-]`, the IC50 with Plasmodium falciparum was determined as 6 nM; in the assay with Trypanosoma cruzi, 608 nM; in assay [3], 5470 nM; with Leishmania donovani, 14400 nM; in the assay with L6, 22200 nM. For the same compound, the “Ratio IC50” value in assay [1] is recorded as 4022.5; in [2], 36.6; in assay [4], 4.1; in assay [5], 1.5.
`CCN(CC)c1ccc2nc3ccc(N4CCSCC4)cc3[o+]c2c1.[Cl-]`: the IC50 is 8 nM in the assay on Plasmodium falciparum; 154 nM in the assay on Trypanosoma cruzi; 1610 nM in assay [3]; 1000 nM with Leishmania donovani; 21700 nM in the assay on L6. Further, the “Ratio IC50” value in [1] was found to be 2822; in [2], 141.1; in [4], 13.5; in [5], 21.6.
Regarding `CCCN(CCC)c1ccc2nc3ccc(N4CCSCC4)cc3[o+]c2c1.[Cl-]`, the half-inhibitory concentration (IC50) with Plasmodium falciparum came to 7 nM; in the assay on Trypanosoma cruzi it was 163 nM; in assay [3], 1510 nM; in the assay with Leishmania donovani, 1170 nM; in the assay on L6, 7010 nM. For the same compound, the “Ratio IC50” value in assay [1] came to 976.7; in assay [2], 43.1; in assay [4], 4.6; in [5], 6.
In the case of `[Cl-].c1cc2nc3ccc(N4CCCCC4)cc3[o+]c2cc1N1CCCCC1`, the concentration for half-maximal inhibition (IC50) in the assay on Plasmodium falciparum was determined as 5 nM; in the assay with Trypanosoma cruzi it was 81 nM; in assay [3] it was 154 nM; in the assay on Leishmania donovani, 1140 nM; in the assay on L6 it was 5470 nM. Also, the “Ratio IC50” value in [1] is reported as 1050; in assay [2], 67.7; in assay [4], 35.6; in [5], 4.8.
On to `CN(C)c1ccc2nc3ccc(N4CCCCC4)cc3[o+]c2c1.[Cl-]`, for which the IC50 in the assay on Plasmodium falciparum came to 3 nM; in the assay on Trypanosoma cruzi, 174 nM; in [3], 843 nM; in the assay on Leishmania donovani it was 1660 nM; in the assay on L6 it was 22500 nM. The “Ratio IC50” value is on record as 7740 in assay [1], 129 in assay [2], 26.7 in [4] and 13.6 in assay [5].
With `CCN(CC)c1ccc2nc3ccc(N4CCCCC4)cc3[o+]c2c1.[Cl-]`, the concentration for half-maximal inhibition (IC50) in the assay on Plasmodium falciparum worked out at 3 nM; with Trypanosoma cruzi it was 48 nM; in assay [3], 245 nM; with Leishmania donovani it was 1440 nM; in the assay on L6, 6430 nM. The “Ratio IC50” value in assay [1] is on record as 2390; in assay [2], 132.8; in assay [4], 26.3; in assay [5], 4.5.
For `CCCN(CCC)c1ccc2nc3ccc(N4CCCCC4)cc3[o+]c2c1.[Cl-]`, the concentration for half-maximal inhibition (IC50) was 8 nM in the assay with Plasmodium falciparum; 23 nM with Trypanosoma cruzi; 238 nM in assay [3]; 98 nM with Leishmania donovani; 790 nM with L6. The “Ratio IC50” value was found to be 105.3 in assay [1], 35.1 in assay [2], 3.3 in assay [4] and 8.1 in assay [5].
Consider `CCCCN(CCCC)c1ccc2nc3ccc(N4CCCCC4)cc3[o+]c2c1.[Cl-]`, for which the IC50 in the assay with Plasmodium falciparum turned out to be 7 nM; in the assay with Trypanosoma cruzi it was 58 nM; in assay [3], 269 nM; in the assay with Leishmania donovani it was 2 nM; in the assay on L6 it was 90 nM. For the same compound, the “Ratio IC50” value is on record as 12.3 in assay [1], 1.5 in assay [2], 0.3 in [4] and 37 in assay [5].
On to `CCCCCCN(CCCCCC)c1ccc2nc3ccc(N4CCCCC4)cc3[o+]c2c1.[Cl-]`, for which the IC50 in the assay on Plasmodium falciparum stood at 4 nM; with Trypanosoma cruzi, 21 nM; in assay [3], 14 nM; with Leishmania donovani it was 14 nM; in the assay on L6, 200 nM. Besides, the “Ratio IC50” value is listed as 48 in [1], 9.6 in assay [2], 13.7 in assay [4] and 13.7 in assay [5].
As for `[Cl-].c1cc2nc3ccc(N4CCCC4)cc3[o+]c2cc1N1CCCC1`, the IC50 in the assay on Plasmodium falciparum is 3 nM; in the assay with Trypanosoma cruzi, 121 nM; in assay [3], 160 nM; in the assay on Leishmania donovani, 37 nM; in the assay on L6, 3930 nM. The “Ratio IC50” value in [1] amounted to 1400; in assay [2], 32.6; in [4], 24.6; in assay [5] it was 107.7.
Turning to `CCCN(CCC)c1ccc2nc3ccc(N(CCC)CCC)cc3[o+]c2c1.[Cl-]`, the IC50 was 2 nM in the assay with Plasmodium falciparum; 17 nM in the assay with Trypanosoma cruzi; 23 nM in assay [3]; 2 nM in the assay on Leishmania donovani; 400 nM in the assay with L6. Also, the “Ratio IC50” value stood at 165 in assay [1], 23.6 in assay [2], 17.4 in assay [4] and 165 in assay [5].
As for `[Cl-].c1cc2nc3ccc(N4CCOCC4)cc3[o+]c2cc1N1CCOCC1`, the IC50 with Plasmodium falciparum amounted to 431 nM; with Trypanosoma cruzi it was 7090 nM; in assay [3] it was 8740 nM; with Leishmania donovani, 5180 nM; in the assay with L6, 28600 nM. Besides, the “Ratio IC50” value in [1] was found to be 66.5; in [2] it was 4; in assay [4], 3.3; in assay [5] it was 5.5.
As for `CCN(CC)c1ccc2nc3ccc(N4CCCC4)cc3[o+]c2c1.[Cl-]`, the 50% inhibitory concentration (IC50) with Plasmodium falciparum stood at 6 nM; in the assay with Trypanosoma cruzi, 56 nM; in assay [3] it was 168 nM; in the assay with Leishmania donovani, 654 nM; in the assay on L6 it was 7770 nM. The “Ratio IC50” value in assay [1] was 1390; in assay [2] it was 139; in assay [4], 46.3; in [5], 11.9.
For the compound `CCCN(CCC)c1ccc2nc3ccc(N4CCCC4)cc3[o+]c2c1.[Cl-]`, the half-inhibitory concentration (IC50) was found to be 3 nM in the assay with Plasmodium falciparum; 36 nM in the assay on Trypanosoma cruzi; 16 nM in assay [3]; 16 nM in the assay on Leishmania donovani; 920 nM in the assay on L6. Besides, the “Ratio IC50” value in assay [1] was found to be 355; in assay [2], 25.4; in [4] it was 59.2; in [5] it was 59.2.
With `CN(C)c1ccc2nc3ccc(N4CCCC4)cc3[o+]c2c1.[Cl-]`, the concentration for half-maximal inhibition (IC50) in the assay on Plasmodium falciparum came out at 6 nM; with Trypanosoma cruzi, 258 nM; in assay [3] it was 91 nM; in the assay on Leishmania donovani, 1710 nM; with L6, 13100 nM. Also, the “Ratio IC50” value in assay [1] is reported as 2166.5; in [2], 51; in assay [4] it was 144.4; in assay [5], 7.7.
With `CN(C)c1ccc2nc3ccc(N4CCOCC4)cc3[o+]c2c1.[Cl-]`, the IC50 with Plasmodium falciparum stood at 23 nM; with Trypanosoma cruzi, 5060 nM; in assay [3] it was 2590 nM; in the assay on Leishmania donovani it was 1060 nM; with L6 it was 49800 nM. Further, the “Ratio IC50” value came out at 2153.9 in assay [1], 9.8 in assay [2], 19.2 in assay [4] and 47.2 in assay [5].
Take `CCCCCN(CCCCC)c1ccc2nc3ccc(N4CCCCC4)cc3[o+]c2c1.[Cl-]`: the IC50 in the assay with Plasmodium falciparum was 2 nM; with Trypanosoma cruzi, 15 nM; in assay [3] it was 22 nM; in the assay on Leishmania donovani, 2 nM; with L6 it was 140 nM. The “Ratio IC50” value in assay [1] is given as 63; in assay [2], 9; in assay [4] it was 6.3; in assay [5], 63.
`O=C(Cn1ccnc1[N+](=O)[O-])NCc1ccccc1` [BENZNIDAZOLE] yielded a half-maximal inhibitory concentration (IC50) in the assay with Trypanosoma cruzi of 866 nM.
The compound `CCCCCCCCCCCCCCCCOP(=O)([O-])OCC[N+](C)(C)C` [MILTEFOSINE] gave an IC50 in the assay with Leishmania donovani of 280 nM.
As for `COc1cc([C@@H]2c3cc4c(cc3[C@H](O)[C@H]3COC(=O)[C@H]23)OCO4)cc(OC)c1OC` [PODOFILOX], the IC50 in the assay on L6 came out at 20 nM.

The term IC50 denotes the concentration at which inhibition is half-maximal. A low value points to higher potency.
